# Results collected from several papers.
# Protocols differ between the studies behind these lines.
# IGF1R: Insulin-like growth factor 1 receptor (IGF1R, Homo sapiens, UniProt P08069)
# IGF1R phosphorylated: Insulin-like growth factor 1 receptor, phosphorylated (IGF1R, Homo sapiens, UniProt P08069)
SMILES,target,effect on,action,technique,tested at,measurement,value
C[C@@H](c1cccc(C#N)c1)n1cc(Cl)cc(C(N)=O)c1=N,IGF1R,cell-free assay,,competition with immobilised ligand,1 µM,remaining binding,96%
CS(=O)(=O)Nc1cccc(-c2csc(NC(=O)CSc3nc4nccnc4c(=O)n3CCc3ccccc3)n2)c1,IGF1R,enzyme activity,inhibitor,,10 µM,inhibition,5%
Cc1cc(NC(=O)c2cccc3cc(-c4cccc5[nH]nc(N)c45)ccc23)ccc1F,IGF1R phosphorylated,enzyme activity,inhibitor,,0.1 µM,activity vs control,100%
N#CCCc1ccc2c(c1)-c1[nH]c3ccc([N+](=O)[O-])cc3c1CC(=O)N2,IGF1R,cell-free assay,,,0.5 µM,remaining signal,92.2%
CCN(CC)CCNC(=O)c1c(C)[nH]c(/C=C2\C(=O)Nc3ccc(F)cc32)c1C,IGF1R,enzyme activity,inhibitor,,0.3 µM,inhibition,4%
COc1cc(Nc2c(C#N)cnc3cc(OCCCN4CCN(C)CC4)c(OC)cc23)c(Cl)cc1Cl,IGF1R,cell-free assay,,,0.5 µM,remaining signal,91.5%
CN(c1ncccc1CNc1nc(Nc2ccc3c(c2)CC(=O)N3)ncc1C(F)(F)F)S(C)(=O)=O,IGF1R,enzyme activity,inhibitor,,1 µM,inhibition,97.6%
COc1ccc(Cl)cc1NC(=O)Nc1cc(C)nc2ccccc12,IGF1R,cell-free assay,,,0.5 µM,remaining signal,94.9%
CCCS(=O)(=O)Nc1ccc(F)c(C(=O)c2c[nH]c3ncc(-c4ccc(Cl)cc4)cc23)c1F,IGF1R,enzyme activity,inhibitor,,1 µM,inhibition,< 10%
COc1cc2ncnc(Nc3ccc(Oc4ccccc4)c(C)c3C)c2cc1OC,IGF1R,enzyme activity,inhibitor,,1 µM,inhibition,2%
Cc1ccc(C(=O)NCc2ccsc2)cc1C#Cc1cn(C(C)C)c2ncnc(N)c12,IGF1R phosphorylated,enzyme activity,inhibitor,,1 µM,activity vs control,136%
CS(=O)(=O)N1CCCC(NC(=O)[C@H](CCC2CCCCC2)NC(=O)c2ccc(CNc3ncnc4c3nnn4-c3ccccc3)cc2)C1 (stereo partly drawn),IGF1R,cell-free assay,,competition with immobilised ligand,0.1 µM,remaining binding,100%
COc1cc(/C=C/C(=O)CC(=O)/C=C/c2ccc(O)c(OC)c2)ccc1O,IGF1R,enzyme activity,inhibitor,,1 µM,activity vs control,99%
Cc1nccc(COC(=O)N2C[C@@H]3[C@@H](CNC(=O)c4ccc5[nH]nnc5c4)[C@@H]3C2)n1,IGF1R,cell-free assay,,competition with immobilised ligand,1 µM,remaining binding,93%
CN1CC(Oc2cnc(C#N)cc2-c2ccn3nc(NC(=O)C4CC4)cc3c2)C1,IGF1R phosphorylated,enzyme activity,inhibitor,,1 µM,inhibition,-13%
Cc1c(NC(=O)c2cc(C(N)=O)nc3cc(F)ccc23)c(C(F)(F)F)nn1Cc1ccc(C#N)cc1,IGF1R,cell-free assay,,competition with immobilised ligand,1 µM,remaining binding,100%
CNCc1ccc(-c2cc(-c3nc(-c4ccc(S(=O)(=O)C(C)C)cc4)cnc3N)on2)cc1,IGF1R,enzyme activity,inhibitor,,2 µM,inhibition,2%
Nc1c(C(=O)NCc2ccc(C(=O)NCCCC3CCCCC3)cc2)cnn1-c1ccccc1,IGF1R,cell-free assay,,competition with immobilised ligand,0.1 µM,remaining binding,98%
CC/C(=N\NC(=O)NCc1cccc(O)c1)c1ccc(O)c(C)c1O,IGF1R,enzyme activity,inhibitor,,0.1 µM,inhibition,3%
CN(C)C(=O)Cn1cc(-c2nc(C3(c4ccc(-c5cnc(N)nc5)cc4)CC3)no2)cn1,IGF1R,cell-free assay,,competition with immobilised ligand,1 µM,remaining binding,85%
COc1cc2nccc(Oc3ccc(NC(=O)c4c5n(n(-c6ccc(F)cc6)c4=O)CCCC5)cc3)c2cc1OC,IGF1R,enzyme activity,inhibitor,,0.1 µM,inhibition,16%
